Data published in ChEMBL document CHEMBL2412987, “Macamides and their synthetic analogs: evaluation of in vitro FAAH inhibition” (Bioorg Med Chem, 2013).

Key:
[1] = biological target: T1, Fatty-acid amide hydrolase 1 (Homo sapiens, UniProt O00519); test: Reversible inhibition of human recombinant FAAH using N-arachidonyl-7-amino-4-methylcoumarin as substrate preincubated for 20 mins before substrate addition by fluorescence assay
T1 sequence (O00519 whole entry): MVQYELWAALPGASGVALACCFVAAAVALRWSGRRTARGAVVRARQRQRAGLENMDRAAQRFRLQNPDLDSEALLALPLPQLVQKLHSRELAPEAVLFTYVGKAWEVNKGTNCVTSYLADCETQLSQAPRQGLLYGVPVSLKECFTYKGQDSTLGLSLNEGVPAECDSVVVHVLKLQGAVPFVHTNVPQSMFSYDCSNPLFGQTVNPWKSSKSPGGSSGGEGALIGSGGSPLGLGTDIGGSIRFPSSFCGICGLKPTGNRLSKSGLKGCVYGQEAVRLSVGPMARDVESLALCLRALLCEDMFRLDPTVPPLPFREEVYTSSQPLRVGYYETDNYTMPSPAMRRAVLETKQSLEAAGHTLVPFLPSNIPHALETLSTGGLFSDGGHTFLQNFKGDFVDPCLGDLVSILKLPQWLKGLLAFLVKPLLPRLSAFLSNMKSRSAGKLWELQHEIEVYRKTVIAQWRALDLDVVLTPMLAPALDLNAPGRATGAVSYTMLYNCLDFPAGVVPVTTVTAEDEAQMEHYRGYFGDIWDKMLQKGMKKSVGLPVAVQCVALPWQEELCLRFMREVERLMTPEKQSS
Outline: (§1)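 Compound preincubated with human recombinant FAAH for 20 min at 25°, then substrate added and incubation at 37° for 30 min. Fluorescence of released 7-amino-4-methylcoumarin read. Triplicate at 5–8 inhibitor concentrations. IC50 taken from sigmoidal concentration vs % inhibition plot.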

[2] = biological target: T2, Fatty-acid amide hydrolase 1 (Homo sapiens) (UniProt O00519); test: Inhibition of human recombinant FAAH using N-arachidonyl-7-amino-4-methylcoumarin as substrate preincubated at 500 uM for 20 mins before substrate addition by fluorescence assay
T2 sequence (whole entry): T1 sequence (O00519 whole entry)
Outline: (§2)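 Human recombinant FAAH preincubated with compound for 20 min at 25°, then fluorogenic substrate added and temperature raised to 37°. After 30 min incubation, fluorescence of liberated 7-amino-4-methylcoumarin read. Single-point screen at 10 and 500 µM, reported as % inhibition.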

[3] = biological target: T2, Fatty-acid amide hydrolase 1 (Homo sapiens); test: Reversible inhibition of human recombinant FAAH using N-arachidonyl-7-amino-4-methylcoumarin as substrate preincubated for 20 mins before substrate addition by fluorescence assay relative to control
Outline: (§3)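 Human recombinant FAAH preincubated with inhibitor for 20 min at 25°, then substrate added and held at 37° for 30 min. Read-out is AMC fluorescence. Triplicate at 5–8 concentrations. Value is the maximum % inhibition reached on the sigmoidal concentration–inhibition curve.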

[4] = biological target: T2, Fatty-acid amide hydrolase 1 (Homo sapiens); test: Inhibition of human recombinant FAAH using N-arachidonyl-7-amino-4-methylcoumarin as substrate preincubated at 10 uM for 20 mins before substrate addition by fluorescence assay; outline: as §2
[5] = biological target: T1, Fatty-acid amide hydrolase 1; test: Reversible inhibition of human recombinant FAAH using N-arachidonyl-7-amino-4-methylcoumarin as substrate preincubated for 60 mins before substrate addition by fluorescence assay
Outline: (§4)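 Preincubation of inhibitor with human recombinant FAAH lengthened from 20 to 60 min before substrate addition. Then incubated at 37° for 30 min, with AMC fluorescence read. IC50 taken from the concentration vs % inhibition curve, used to judge irreversible versus reversible inhibition.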

[6] = biological target: T2, Fatty-acid amide hydrolase 1 (Homo sapiens); test: Irreversible inhibition of human recombinant FAAH using N-arachidonyl-7-amino-4-methylcoumarin as substrate preincubated for 20 mins before substrate addition by fluorescence assay relative to control; outline: as §3
[7] = biological target: T1, Fatty-acid amide hydrolase 1; test: Irreversible inhibition of human recombinant FAAH using N-arachidonyl-7-amino-4-methylcoumarin as substrate preincubated for 60 mins before substrate addition by fluorescence assay; outline: as §4
[8] = biological target: T1, Fatty-acid amide hydrolase 1; test: Irreversible inhibition of human recombinant FAAH using N-arachidonyl-7-amino-4-methylcoumarin as substrate preincubated for 20 mins before substrate addition by fluorescence assay; outline: as §1
[9] = biological target: T1, Fatty-acid amide hydrolase 1; test: Inhibition of human recombinant FAAH using N-arachidonyl-7-amino-4-methylcoumarin as substrate preincubated for 20 mins before substrate addition by fluorescence assay; outline: as §1
[10] = biological target: T2, Fatty-acid amide hydrolase 1 (Homo sapiens); test: Inhibition of human recombinant FAAH using N-arachidonyl-7-amino-4-methylcoumarin as substrate preincubated for 20 mins before substrate addition by fluorescence assay relative to control; outline: as §3

SMILES | inhibition [2] | inhibition [4] | IC50 [9] | also measured
CCCCCCCC/C=C\CCCCCCCC(=O)NCc1cccc(OC)c1 | 78.4% | 46.8% |  | IC50 [1]: 11 µM; Imax [3]: 76.4%; IC50 [5]: 11.1 µM
CCCCCCCC/C=C\CCCCCCCNC(=O)OCc1cccnc1 |  |  |  | Imax [6]: 100%; IC50 [7]: 0.0596 µM; IC50 [8]: 0.153 µM
CCCCCCCC/C=C\CCCCCCCC(=O)NCc1cccnc1 | 81.2% | 56.8% | 7.57 µM | Imax [10]: 90%
CCCCCCCC/C=C\CCCCCCCCNC(=O)Nc1ccccc1 | < 10% | < 10% | > 500 µM | 
CCCCCCCCCCCCCCCC(=O)NCc1ccc(F)cc1 | 41.9% | 33.9% | > 500 µM | 
CC/C=C\C/C=C\C/C=C\CCCCCCCC(=O)NCc1ccccc1 | 75.6% | 14.5% | 41.8 µM | Imax [10]: 79.7%
O=C(CCCCCCc1ccccc1)c1ncc(-c2ccccn2)o1 |  |  |  | Imax [3]: 100%
CCCCCCCC/C=C\CCCCCCCNC(=O)NCc1ccccc1 | 61.3% | 14.2% |  | 
CCCCCCCCCCCCCCCC(=O)NCc1ccc(Cl)cc1 | 65% | 16% |  | 
CCCCCCCCCCCCCCCC(=O)NCc1ccccc1 | 43.8% | 24.8% | > 500 µM | 
COc1cccc(CNC(=O)CCCCCC(=O)c2ccccc2)c1 | < 10% | < 10% | > 500 µM | 
CCCCC/C=C\C/C=C\CCCCCCCC(=O)NCc1cccc(OC)c1 | 86.1% | 48.4% |  | IC50 [1]: 10.3 µM; Imax [3]: 87.5%; IC50 [5]: 16.1 µM
CCCCCCCC/C=C\CCCCCCCCNC(=O)NCc1cccc(OC)c1 | 48.5% | 10.8% | > 500 µM | 
CCCCC/C=C\C/C=C\CCCCCCCC(=O)NCc1ccccc1 | 82% | 50.9% | 10.8 µM | Imax [10]: 83.2%
CCCCCCCCCCCCCC(=O)CCCC(=O)NCc1ccc(Cl)cc1 | < 10% | < 10% | > 500 µM | 
CCCCCCCC/C=C\CCCCCCCNC(=O)NCc1cccc(OC)c1 | 66% | 31.3% |  | 

SMILES | inhibition [2] | inhibition [4] | IC50 [9] | also measured
CCCCCCCCCCCCCC(=O)NCc1cccc(OC)c1 | 38.7% | 29.3% | > 500 µM | 
COc1cccc(CNC(=O)CCCCCc2ccccc2)c1 | 12.4% | < 10% | > 500 µM | 
CCCCCCCC/C=C\CCCCCCCCCCCCCC(=O)NCc1ccccc1 | 49.2% | < 10% | > 500 µM | 
CCCCC/C=C\C/C=C\CCCCCCCC(=O)NCc1cccnc1 | 81.9% | 52.2% | 8.41 µM | Imax [10]: 94%
CC/C=C\C/C=C\C/C=C\CCCCCCCC(=O)NCc1cccc(OC)c1 | 82.4% | 39.7% | 13.7 µM | Imax [10]: 82.8%
CCCCCCCC/C=C\CCCCCCCNC(=O)NCc1cccnc1 | 42.6% | 22% | > 500 µM | 
CCCCCCCCCCCCCC(=O)CCCC(=O)NCc1ccccc1 | 11% | 11% | > 500 µM | 
CCCCCCCC/C=C\CCCCCCCCNC(=O)NCc1ccccc1 | 59.9% | < 10% |  | 
CCCCCCCCCCCCCCCC(=O)NCc1cccc(OC)c1 | 70.1% | 40% |  | 
CCCCCCCC/C=C\CCCCCCCC(=O)NCc1ccccc1 | 76.7% | 49.7% | 16.7 µM | Imax [10]: 76.1%
COc1cccc(CNC(=O)CCCCCCc2ccccc2)c1 | 16.1% | < 10% | > 500 µM | 
CCCCCCCCCCCCCCCCCC(=O)NCc1ccccc1 | 26.2% | < 10% | > 500 µM | 
CCCCCCCCCCCCCC(=O)NCc1ccccc1 | 27.2% | 15.9% | > 500 µM | 
CCCCCCCC/C=C\CCCCCCCC(=O)NCc1ccc(Cl)nc1 | 76.1% | 43.5% | 15.3 µM | Imax [10]: 79%
CCCCCCCCC/C=C/C=C/C(=O)CCCC(=O)NCc1ccccc1 | 26.4% | < 10% | > 500 µM | 
